14 compounds from ChEMBL document CHEMBL6096655, “Discovery of a novel, selective CK2 inhibitor class with an unusual basic scaffold” (Eur J Med Chem, 2025) can be followed below.

Activity calls are given as the source filed them. No cut-off for these calls is given here.

Usually GI50 stands for the concentration at which growth is held to half of that of the control. Broadly, the inhibition is the share of the control response that was lost under treatment. A word on the IC50: it is the concentration that inhibits the measured activity by half.

In data set [1] the test system is 786-0. In words: Antiproliferative activity against human 786-0 cells assessed as inhibition of cell growth measured after 3 to 4 days by MTT assay. The data set is classed as functional. The settings on record: time 3-4 day. The method in brief: (§1)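 786-O or U937 cells grown in RPMI with 2 mM L-glutamine, 1% pen/strep and 10% FCS. Cells were seeded at 5000 per well and left overnight, then switched to 1% FCS medium containing compound or DMSO (max. 0.2% final). Growth ran 3–4 days at 37 °C in 5% CO₂ without medium change, followed by MTT read-out. GI50 is the mean ± SD of at least two independent experiments.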
Background: Tetrazolium assays rely on reduction of a dye to a coloured formazan, in cell work by metabolically active cells.

For data set [2], the system named is 786-0. In words: Antiproliferative activity against human 786-0 cells assessed as inhibition of cell growth at 30 uM measured after 3 to 4 days by MTT assay relative to control. The settings on record: time 3-4 day. The data set is classed as functional. The method in brief: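 786-O cells (RPMI, 10% FCS) seeded at 5000 per well and left overnight. Compound was added at a single 30 µM concentration in 1% FCS medium (DMSO max. 0.2%). Cells grew 3–4 days at 37 °C, 5% CO₂, with no medium change, and were read by MTT. Percent inhibition is the mean of duplicates that differed by ≤10%.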

Data set [3] concerns the target T1, Casein kinase II subunit alpha (Homo sapiens, UniProt P68400). Kind of data set: Inhibition of CK2alpha (unknown origin).
Target sequence in this assay (P68400 whole entry): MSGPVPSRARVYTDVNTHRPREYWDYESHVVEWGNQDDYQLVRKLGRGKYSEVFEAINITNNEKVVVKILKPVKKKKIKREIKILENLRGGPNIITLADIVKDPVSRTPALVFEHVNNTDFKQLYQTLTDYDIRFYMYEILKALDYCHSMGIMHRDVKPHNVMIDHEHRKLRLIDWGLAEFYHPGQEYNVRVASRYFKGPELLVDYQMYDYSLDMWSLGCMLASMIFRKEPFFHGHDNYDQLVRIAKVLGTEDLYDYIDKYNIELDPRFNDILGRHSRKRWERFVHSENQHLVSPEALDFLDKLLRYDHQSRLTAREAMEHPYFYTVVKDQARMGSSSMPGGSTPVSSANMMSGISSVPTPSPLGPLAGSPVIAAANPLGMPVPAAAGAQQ
For data set [4], the target named is T1, Casein kinase II subunit alpha. Kind of data set: Inhibition of CK2alpha (unknown origin) assessed as residual activity at 5 uM relative to control.
Target sequence in this assay (P68400 whole entry, looked up): as the sequence (P68400 whole entry) above
A short description of data set [5]: Antiproliferative activity against HEK293 cells assessed as inhibition of cell growth measured after 3 to 4 days by MTT assay. The data set is classed as toxicity, cell-based. The following applies: human, time 3-4 day. The method in brief:
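HEK293 cells grown in DMEM with 2 mM L-glutamine, 1% pen/strep and 10% FCS. Cells were seeded at 5000 per well, left overnight, then given medium with 1% FCS plus compound or DMSO (max. 0.2% final). They were grown 3–4 days at 37 °C in 5% CO₂ with no medium change, and growth was read by MTT.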

Data set [6] can be described thus: Upregulation of PARP cleavage in human U-937 cells by measuring signal 2 at 10 uM measured after 48 hrs by immunoblot analysis. The data set is classed as functional. The essentials: (§2)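 U937 cells exposed to compound or DMSO for 48 h, then lysed in Laemmli buffer. Lysates were run on 8–16% gradient SDS-PAGE, semi-dry blotted to PVDF and probed for PARP. Detection used IR-fluorescent secondary antibodies. The cleaved/uncleaved PARP signal ratio was obtained by densitometry. Results are representative of two independent experiments.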

Data set [7] in a line: Upregulation of PARP cleavage in human U-937 cells by measuring signal 2 at 2 uM measured after 48 hrs by immunoblot analysis. The data set is classed as functional. The essentials: (§3)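 U937 lymphoma cells grown in RPMI with 2 mM L-glutamine, 1 % pen/strep and 10 % FCS; exposed to compound or DMSO solvent control for 48 h. Total cellular proteins harvested and immunoblotted with an antibody against phosphorylated CK2-substrate motifs and for PARP. Read-out is the densitometric ratio of cleaved to uncleaved PARP signal. Representative of two independent experiments.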
(In western blotting, separated proteins are transferred to a membrane and probed.)

A further data set has as its system U-937. Kind of data set: Antiproliferative activity against human U-937 cells assessed as inhibition of cell growth measured after 3 to 4 days by MTT assay. The settings on record: time 3-4 day. The data set is classed as functional. The method in brief:
as §1

Data set [8] in a line: Upregulation of PARP cleavage in human U-937 cells by measuring signal 1 at 2 uM measured after 48 hrs by immunoblot analysis. The data set is classed as functional. The method in brief:
as §2

The test system of data set [9] is 786-0. In words: Induction of cell death in human 786-0 cells assessed as cell viability at 5 uM measured after 11 hrs by CellCyteX live-cell microscopy analysis. The data set is classed as functional, cell-based. The method in brief: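 786-O cells seeded at 3×10³ per well and grown 24 h. Compound was then added in culture medium containing 125 nM Cytotox Green, at 0.2% (v/v) final DMSO, and kept at 37 °C in 5% CO₂. Green fluorescence images of dead cells were taken every 3 h by live-cell microscopy and normalized to the DMSO control. Results are representative of three independent measurements.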

The target in data set [10] is T2, Hsp90 co-chaperone Cdc37 (Homo sapiens) (UniProt Q16543).
T2 sequence (whole entry): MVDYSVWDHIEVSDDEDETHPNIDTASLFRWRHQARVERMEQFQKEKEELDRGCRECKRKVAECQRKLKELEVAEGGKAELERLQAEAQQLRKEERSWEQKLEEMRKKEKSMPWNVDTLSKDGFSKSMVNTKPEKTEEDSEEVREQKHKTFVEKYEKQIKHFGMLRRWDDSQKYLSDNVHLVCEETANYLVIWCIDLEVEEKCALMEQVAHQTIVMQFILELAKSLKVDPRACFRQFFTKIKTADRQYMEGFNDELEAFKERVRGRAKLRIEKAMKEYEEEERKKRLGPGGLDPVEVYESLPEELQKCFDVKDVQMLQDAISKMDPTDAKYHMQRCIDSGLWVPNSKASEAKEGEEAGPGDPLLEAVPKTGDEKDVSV
In words: Inhibition of CDC37 phosphorylation in human 786-O cells at 10 uM measured after 48 hrs by immunoblot analysis relative to control.

The target in data set [11] is Eukaryotic translation initiation factor 2 subunit 2 (Homo sapiens) (UniProt P20042). In words: Inhibition of eIF2beta phosphorylation in human 786-O cells at 10 uM measured after 48 hrs by immunoblot analysis relative to control.
The target in data set [12] is Signal transducer and activator of transcription 3 (Homo sapiens) (UniProt P40763). Kind of data set: Inhibition of STAT3 phosphorylation in human 786-O cells at 10 uM measured after 48 hrs by immunoblot analysis relative to control.
Data set [13] can be described thus: Upregulation of PARP cleavage in human U-937 cells by measuring signal 2 at 5 uM measured after 48 hrs by immunoblot analysis. The data set is classed as functional. The essentials: as §3
Data set [14] is described as follows: Upregulation of PARP cleavage in human U-937 cells by measuring signal 1 at 5 uM measured after 48 hrs by immunoblot analysis. The data set is classed as functional. The method in brief: as §2
Another data set deals with HCT-116. In words: Antiproliferative activity against human HCT-116 cells measured after 72 hrs by alamar blue staining based fluorescence assay. The data set is classed as functional.

Sequence of Eukaryotic translation initiation factor 2 subunit 2 (Homo sapiens) (P20042 whole entry): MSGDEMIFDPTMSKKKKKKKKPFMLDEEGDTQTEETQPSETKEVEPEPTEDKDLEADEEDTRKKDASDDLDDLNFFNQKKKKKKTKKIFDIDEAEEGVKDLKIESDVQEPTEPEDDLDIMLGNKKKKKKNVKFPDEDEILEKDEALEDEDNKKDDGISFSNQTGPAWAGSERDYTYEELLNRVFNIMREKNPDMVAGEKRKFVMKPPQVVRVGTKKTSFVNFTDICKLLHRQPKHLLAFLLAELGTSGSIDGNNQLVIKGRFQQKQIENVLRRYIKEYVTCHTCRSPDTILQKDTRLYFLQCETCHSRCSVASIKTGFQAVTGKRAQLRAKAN
Sequence of Signal transducer and activator of transcription 3 (Homo sapiens) (P40763 whole entry): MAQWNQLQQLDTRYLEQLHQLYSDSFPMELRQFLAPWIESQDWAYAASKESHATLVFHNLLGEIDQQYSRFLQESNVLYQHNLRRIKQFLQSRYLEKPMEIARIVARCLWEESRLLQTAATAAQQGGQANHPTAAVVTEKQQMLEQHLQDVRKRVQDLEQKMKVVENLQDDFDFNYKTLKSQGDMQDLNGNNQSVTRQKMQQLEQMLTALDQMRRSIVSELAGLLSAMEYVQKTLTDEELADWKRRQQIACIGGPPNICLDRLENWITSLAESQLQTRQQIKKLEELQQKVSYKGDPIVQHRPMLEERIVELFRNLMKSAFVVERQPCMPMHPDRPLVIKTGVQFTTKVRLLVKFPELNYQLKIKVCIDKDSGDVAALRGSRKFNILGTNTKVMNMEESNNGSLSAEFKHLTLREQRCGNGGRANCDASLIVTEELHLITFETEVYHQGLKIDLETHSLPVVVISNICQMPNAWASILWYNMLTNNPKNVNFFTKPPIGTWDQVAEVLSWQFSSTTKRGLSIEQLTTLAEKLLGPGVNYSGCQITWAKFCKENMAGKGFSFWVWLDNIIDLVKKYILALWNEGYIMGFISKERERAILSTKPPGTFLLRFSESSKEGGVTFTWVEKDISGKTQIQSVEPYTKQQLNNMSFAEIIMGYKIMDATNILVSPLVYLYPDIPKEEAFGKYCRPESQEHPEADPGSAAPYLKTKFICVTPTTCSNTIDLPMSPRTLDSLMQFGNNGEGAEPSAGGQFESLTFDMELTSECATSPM

Regarding `Brc1ccccc1/C=N/Nc1ncnc2sc3c(c12)CCNC3`, the GI50 with 786-0 [1] worked out at 6.6 µM. Moreover, in the data set with 786-0 [2], the inhibition at 30 µM was determined as 99.2%.

On to `COc1cccc(N2CCN(c3ncnc4sc5c(c34)CCNC5)CC2)c1`, for which, in the data set on 786-0 [1], the GI50 amounted to 29.5 µM. Besides, in the data set with 786-0 [2], the inhibition at 30 µM came out at 50.2%.

For the compound `COc1ccc(N2CCN(c3ncnc4sc5c(c34)CCNC5)CC2)cc1`, the inhibition at 30 µM with 786-0 [2] is 27.7%.

Take `Cc1cccc(N2CCN(c3ncnc4sc5c(c34)CCNC5)CC2)c1`: in the data set with 786-0 [2], the inhibition at 30 µM is 47.2%.

In the case of `Cc1nc2c(Br)c(Br)c(Br)c(Br)c2n1CCCN`, in data set [3], the IC50 was determined as 0.15 µM. Besides, in data set [4], the Activity stood at 23%.

For the compound `c1ccc(N2CCN(c3ncnc4sc5c(c34)CCNC5)CC2)cc1`, in the data set with 786-0 [2], the inhibition at 30 µM is 15.9%.

For `Fc1ccc(N2CCN(c3ncnc4sc5c(c34)CCNC5)CC2)cc1`, the inhibition at 30 µM in the data set with 786-0 [2] is 25.3%.

As for `COc1ccccc1N1CCN(c2ncnc3sc4c(c23)CCNC4)CC1`, the inhibition at 30 µM in the data set with 786-0 [2] worked out at 36.7%.

On to `Cc1ccc(N2CCN(c3ncnc4sc5c(c34)CCNC5)CC2)cc1`, for which the GI50 with 786-0 [1] stood at 14.7 µM. Besides, the inhibition at 30 µM with 786-0 [2] came to 78.2%.

With `O=C(O)c1ccc2c(c1)nc(Nc1cccc(Cl)c1)c1ccncc12` [SILMITASERTIB], the GI50 was over 30 µM in data set [5], 4 µM with U-937 and 5.5 µM in the data set with 786-0 [1]. Also, the Activity in data set [6] was 39%; in data set [7], 0%; in data set [8], 82%; with 786-0 [9] it was “Not active; Compound Showed Poor Efficacy To Induce Cell Death”; in [13], 91%; in data set [14] it was 88%. Further, the figures for the inhibition in data set [10], in [11] and in data set [12] were 73%, 96% and 100%, respectively. In the data set with 786-0 [2], the inhibition result was “inactive”.

Turning to `CCC(=O)Nc1cc(Nc2cc(NC3CC3)n3ncc(C#N)c3n2)ccc1C`, the 50% growth inhibitory concentration (GI50) in data set [5] is over 30 µM; in the data set with U-937 it was 1.8 µM; in the data set with HCT-116 it was over 10 µM; in the data set with 786-0 [1] it was 5.7 µM. Also, the Activity in data set [7] is 0%; with 786-0 [9], “Not active; Compound Showed Poor Efficacy To Induce Cell Death”; in data set [14] it was 91%.

For `Fc1cccc(N2CCN(c3ncnc4sc5c(c34)CCNC5)CC2)c1`, the concentration for 50% growth inhibition (GI50) with 786-0 [1] came to 15 µM. The inhibition at 30 µM in the data set on 786-0 [2] was determined as 74.6%.

Regarding `Cc1ccccc1N1CCN(c2ncnc3sc4c(c23)CCNC4)CC1`, in the data set with 786-0 [1], the GI50 amounted to 30 µM. Besides, the inhibition at 30 µM in the data set with 786-0 [2] is 52.1%.

Regarding `Fc1ccccc1N1CCN(c2ncnc3sc4c(c23)CCNC4)CC1`, the inhibition at 30 µM with 786-0 [2] stood at 35.8%.
